For assay [1], the target named is T1, Cannabinoid receptor 2 (Homo sapiens, UniProt P34972). In words: Inverse agonist activity at human CB2 receptor expressed in CHO cell membrane assessed as increase in forskolin-stimulated cAMP production by scintillation counting analysis. Format: functional, cell membranes. For orientation: Cyclic AMP is a second messenger, typically raised through Gs and lowered through Gi signalling.

The target in assay [2] is T1, Cannabinoid receptor 2. The assay is described as follows: Inverse agonist activity at human CB2 receptor expressed in CHO cell membrane assessed as increase in forskolin-stimulated cAMP production at 10 uM by scintillation counting analysis relative to WIN55212-2. The essentials:
(§1)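 Whole hCB₂ CHO cells (1 × 10⁶/assay) in HEPES-buffered saline with glucose, pH 7.4, preincubated 10 min at 37 °C with 0.5 mM Ro 20-1724. Compound at 1 or 10 μM with 1 μM forskolin. Stopped with cold 6% TCA, ether-extracted; cAMP measured by [³H]cAMP competition binding with adrenal binding protein. Expressed as % increase versus WIN 55,212-2 (set −100%); n = 4.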

The target in assay [3] is T1, Cannabinoid receptor 2. In words: Inverse agonist activity at human CB2 receptor expressed in CHO cell membrane assessed as increase in forskolin-stimulated cAMP production at 1 uM by scintillation counting analysis relative to WIN55212-2. The essentials: as §1
The species named for assay [4] is Homo sapiens. The assay is described as follows: Selectivity index, ratio of Ki for human CB1 receptor to Ki for human CB2 receptor.
The target of assay [5] is T1, Cannabinoid receptor 2. The assay is described as follows: Displacement of [3H]CP-55940 from human CB2 receptor expressed in CHO cell membrane after 60 mins by scintillation counting analysis. Format: cell membranes. The procedure, abridged:
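Human CB₂-expressing CHO cell membranes in 50 mM Tris-HCl, 0.5% BSA, 5 mM MgCl₂, 1 mM EDTA, pH 7.4. Binding of 0.5 nM [³H]CP-55,940 competed with 1 nM–10 μM compound for 60 min at 30 °C, then GF/C filtration and scintillation counting. Ki by Cheng-Prusoff from IC50; mean SEM of n = 4.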
For orientation: In a radioligand displacement assay an active substance lowers the binding of a labelled ligand.

Assay [6] concerns the target T2, Cannabinoid receptor 1 (Homo sapiens, UniProt P21554). In words: Displacement of [3H]CP-55940 from human CB1 receptor expressed in CHO cell membrane after 90 mins by scintillation counting analysis. In kind it is cell membranes. The procedure, abridged:
(§2)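 Membranes from CHO cells stably expressing human CB₁ (G418-maintained), suspended in 50 mM Tris-HCl, 0.5% BSA, 5 mM MgCl₂, 2.5 mM EDTA, pH 7.4. Displacement of 0.5 nM [³H]CP-55,940 by 1 nM–10 μM compound, 90 min, 30 °C. Filtration on GF/C, scintillation counting. Cheng-Prusoff Ki, LIGAND fitting; mean SEM, n = 4.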

The target of assay [7] is Cannabinoid receptor 1 (Rattus norvegicus, UniProt P20272). The assay is described as follows: Displacement of [3H]CP-55940 from Sprague-Dawley rat brain CB1 receptor after 90 mins by scintillation counting analysis. The procedure, abridged:
(§3)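 Competition with [³H]CP-55,940 (1.0 nM stated in rat CB₁ section; 0.5 nM in general protocol) against 1 nM–10 μM compound, 90 min at 30 °C. GF/C filtration, scintillation counting. Ki via Cheng-Prusoff; mean SEM, n = 4.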

For assay [8], the target named is T3, Cannabinoid receptor 2 (Rattus norvegicus, UniProt Q9QZN9).
T3 sequence (Q9QZN9 whole entry): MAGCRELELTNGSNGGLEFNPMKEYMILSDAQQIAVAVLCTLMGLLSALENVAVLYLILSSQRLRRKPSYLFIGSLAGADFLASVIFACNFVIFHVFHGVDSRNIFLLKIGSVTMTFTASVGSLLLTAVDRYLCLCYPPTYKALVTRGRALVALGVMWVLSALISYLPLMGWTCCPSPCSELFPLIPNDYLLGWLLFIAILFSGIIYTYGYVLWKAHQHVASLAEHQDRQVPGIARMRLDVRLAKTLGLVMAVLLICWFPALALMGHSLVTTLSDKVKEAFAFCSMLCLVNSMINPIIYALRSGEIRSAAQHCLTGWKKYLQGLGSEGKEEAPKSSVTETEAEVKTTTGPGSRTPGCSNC
In words: Displacement of [3H]CP-55940 from Sprague-Dawley rat spleen CB2 receptor after 60 mins by scintillation counting analysis. The essentials:
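Competed against 0.5 nM [³H]CP-55,940 using 1 nM–10 μM compound for 60 min at 30 °C. Bound ligand collected on GF/C filters and counted. Ki from IC50 by Cheng-Prusoff; mean SEM of n = 4.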

The target of assay [9] is T2, Cannabinoid receptor 1. In words: Displacement of [3H]CP-55940 from human CB1 receptor expressed in CHO cell membrane at > 10 uM after 90 mins by scintillation counting analysis. In kind it is cell membranes. The essentials:
as §2

The target in assay [10] is Cannabinoid receptor 1 (Rattus norvegicus) (UniProt P20272). In words: Displacement of [3H]CP-55940 from Sprague-Dawley rat brain CB1 receptor at > 10 uM after 90 mins by scintillation counting analysis. The procedure, abridged: as §3
Assay [11] concerns the target T1, Cannabinoid receptor 2. In words: Inverse agonist activity at human CB2 receptor expressed in CHO cell membrane assessed as increase in forskolin-stimulated cAMP production at 1 to 10 uM by scintillation counting analysis in presence of WIN55212-2.

Activity calls are given as the source filed them. No cut-off for these calls is given here.

The term EC50 denotes the concentration needed to bring the measured effect to its halfway point. By Ki is commonly meant the equilibrium dissociation constant of an inhibitor or competing ligand from its target. Low values mean higher affinity, high ones lower affinity.

T2 sequence (P21554 whole entry): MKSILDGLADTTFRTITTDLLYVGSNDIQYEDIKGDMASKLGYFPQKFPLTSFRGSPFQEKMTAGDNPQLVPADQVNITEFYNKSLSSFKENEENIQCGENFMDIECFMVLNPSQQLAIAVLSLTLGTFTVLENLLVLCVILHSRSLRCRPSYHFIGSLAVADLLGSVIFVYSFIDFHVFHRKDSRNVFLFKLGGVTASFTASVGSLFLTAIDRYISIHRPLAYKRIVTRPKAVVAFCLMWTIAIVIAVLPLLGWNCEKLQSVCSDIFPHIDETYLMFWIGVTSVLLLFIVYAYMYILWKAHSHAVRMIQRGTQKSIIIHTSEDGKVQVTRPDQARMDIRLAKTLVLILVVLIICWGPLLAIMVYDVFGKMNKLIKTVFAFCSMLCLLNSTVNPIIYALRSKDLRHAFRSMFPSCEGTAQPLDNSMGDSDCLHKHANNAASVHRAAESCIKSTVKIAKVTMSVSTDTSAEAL
T1 sequence (P34972 whole entry): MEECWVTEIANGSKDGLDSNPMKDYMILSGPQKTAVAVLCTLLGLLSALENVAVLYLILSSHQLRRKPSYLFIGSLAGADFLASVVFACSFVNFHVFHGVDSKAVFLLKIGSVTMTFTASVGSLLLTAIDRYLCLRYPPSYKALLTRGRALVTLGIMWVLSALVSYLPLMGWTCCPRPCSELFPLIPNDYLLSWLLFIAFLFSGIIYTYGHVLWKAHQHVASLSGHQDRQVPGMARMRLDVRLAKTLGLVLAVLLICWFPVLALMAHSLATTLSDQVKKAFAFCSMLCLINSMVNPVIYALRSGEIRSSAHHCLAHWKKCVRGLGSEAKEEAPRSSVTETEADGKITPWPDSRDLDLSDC
Chain of Cannabinoid receptor 1 (Rattus norvegicus, UniProt P20272) (P20272 whole entry): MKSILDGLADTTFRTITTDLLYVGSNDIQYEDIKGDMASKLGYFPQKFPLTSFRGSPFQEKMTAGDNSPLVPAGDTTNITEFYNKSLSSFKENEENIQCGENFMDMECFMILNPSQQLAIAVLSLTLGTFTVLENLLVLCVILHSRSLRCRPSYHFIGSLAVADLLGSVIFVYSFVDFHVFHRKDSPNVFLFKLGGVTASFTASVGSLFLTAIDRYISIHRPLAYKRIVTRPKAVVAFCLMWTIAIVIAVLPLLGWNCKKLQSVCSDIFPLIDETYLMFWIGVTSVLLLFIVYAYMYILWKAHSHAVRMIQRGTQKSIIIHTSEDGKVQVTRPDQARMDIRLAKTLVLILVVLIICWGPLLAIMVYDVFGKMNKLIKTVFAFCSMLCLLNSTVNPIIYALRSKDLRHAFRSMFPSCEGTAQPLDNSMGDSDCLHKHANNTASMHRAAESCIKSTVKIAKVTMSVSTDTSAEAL
Chain of Cannabinoid receptor 1 (Rattus norvegicus) (P20272 whole entry): as above

With `CCCCCn1cc(C(=O)NC2CCCCCC2)c(=O)n2nc(C(C)(C)C)cc12`, the EC50 in assay [1] came to 351 nM. Also, the Activity in assay [2] stood at 213%; in [3], 151%. The Ratio Ki in [4] was found to be 84. Moreover, the Ki in assay [5] was 7.22 nM; in [6], 605 nM; in [7] it was 650 nM; in assay [8], 7.52 nM.

Regarding `CCCCCn1cc(C(=O)NC23CC4CC(CC(C4)C2)C3)c(=O)n2nc(-c3ccccc3)cc12`, in assay [1], the EC50 stood at 195 nM. Moreover, the Activity in [2] turned out to be 195%; in [3], 163%; in assay [9] it was 43%; in assay [10], 40%. The Ratio Ki in assay [4] is > 3910. Moreover, the Ki in assay [5] is 2.56 nM; in [6], > 10000 nM; in assay [7], > 10000 nM; in assay [8] it was 2.74 nM.

With `CCCCCn1cc(C(=O)NC2CCCCC2)c(=O)n2nc(-c3ccccc3Cl)cc12`, the Activity came to 55% in [2], 37% in assay [3], 34% in [9] and 40% in [10]. Moreover, the Ratio Ki in [4] was > 212. Besides, the Ki in assay [5] is 47 nM; in assay [6], > 10000 nM; in [7], > 10000 nM; in [8], 52 nM.

In the case of `CCCCCn1cc(C(=O)NC23CC4CC(CC(C4)C2)C3)c(=O)n2nc(CC)cc12`, in assay [1], the EC50 amounted to 95 nM. For the same compound, the outcome in assay [11] was Active. The Activity in [2] was found to be 243%; in assay [3] it was 173%. Further, the Ratio Ki in [4] came to 143. For the same compound, the Ki worked out at 0.84 nM in assay [5], 120 nM in assay [6], 150 nM in [7] and 0.96 nM in assay [8].

Values taken from ChEMBL document CHEMBL2380310, “Discovery of 7-oxopyrazolo[1,5-a]pyrimidine-6-carboxamides as potent and selective CB(2) cannabinoid receptor inverse agonists” (J Med Chem, 2013).
